PAD4 inh: human PAD4 inhibitors, primary screen, biochemical, fluorescence polarization, 1536-well format. inhibition, % at 6.36 µM. AID 485272, 2010. Protein-arginine deiminase type-4 (Homo sapiens), Q9UM07. 0.41% of 330,000 active. recombinant PAD4, RCA probe fluorescence polarization;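 active means percent inhibition above a cutoff equal to the mean of all tested compounds plus 3 SD, cut at about 15% in these data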;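 further: 0% = PAD4 with RCA probe and DMSO and 100% = probe without PAD4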
UBC13 inh: UBC13 polyubiquitin chain formation inhibitors, primary screen, biochemical, TR-FRET, uHTS. Ubiquitin-conjugating enzyme E2 N (Homo sapiens), P61088. 0.47% of 330,000 active. AID 485273, 2010. inhibition, % at 20 µM; in the data active means inhibition above about 45%, passing the limit was not always enough
Target sequence (P61088 whole entry, looked up): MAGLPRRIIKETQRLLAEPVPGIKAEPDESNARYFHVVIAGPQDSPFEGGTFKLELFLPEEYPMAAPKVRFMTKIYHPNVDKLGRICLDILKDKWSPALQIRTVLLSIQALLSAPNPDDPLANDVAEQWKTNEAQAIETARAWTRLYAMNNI
Rin1 Abl inh: inhibitors of Rin1-Abl protein binding, primary screen, biochemical, TR-FRET. Tyrosine-protein kinase ABL1 (Homo sapiens) + Ras and Rab interactor 1 (Homo sapiens), …. inhibition, % at 7.35 µM. 0.4% of 360,000 active. AID 588664, 2011; in the data active means inhibition above about 5%, passing the limit was not always enough
UBC9 SUMO inh: inhibitors of in vitro SUMOylation cascade, primary screen, biochemical, HTRF, uHTS | SUMO-conjugating enzyme UBC9 (Homo sapiens), P63279 | HTRF SUMOylation assay, SAE1/SAE2 + UBC9 | inhibition, % at 35 µM | 0.36% of 290,000 active | AID 2006, 2009; in the data active means inhibition above about 50%, passing the limit was not always enough
Target sequence (P63279 whole entry, looked up): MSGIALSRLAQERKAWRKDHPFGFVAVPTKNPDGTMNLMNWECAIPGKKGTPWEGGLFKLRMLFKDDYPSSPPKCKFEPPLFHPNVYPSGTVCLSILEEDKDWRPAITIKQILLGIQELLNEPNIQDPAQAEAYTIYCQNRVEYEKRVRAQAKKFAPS
GSTO1 inh: inhibitors of recombinant GSTO1, primary screen, counter-screen for RBBP9 inhibitor project, biochemical, fluorescence polarization. inhibition, % at 5.96 µM. 1.1% of 300,000 active. activity-based probe fluorescence polarization. Glutathione S-transferase omega-1 (Homo sapiens), P78417;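 active means inhibition above the campaign mean inhibition plus 3 SD, cut at about 35% in these data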;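 further: 0% = GSTO1-1 with DMSO and 100% = wells lacking GSTO1-1 enzyme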
Target sequence (P78417 whole entry, looked up): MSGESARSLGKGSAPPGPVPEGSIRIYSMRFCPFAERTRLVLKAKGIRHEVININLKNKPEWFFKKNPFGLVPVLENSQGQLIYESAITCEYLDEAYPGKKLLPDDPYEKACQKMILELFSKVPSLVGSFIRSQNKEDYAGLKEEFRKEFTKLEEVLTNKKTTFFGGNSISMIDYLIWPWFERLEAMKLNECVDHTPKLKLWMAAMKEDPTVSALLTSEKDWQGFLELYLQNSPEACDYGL
Apaf-1 inh: inhibitors of human Apaf-1 apoptosome, primary screen, biochemical, DEVD-Rh110 fluorescence, uHTS; 0.71% of 330,000 active; inhibition, % at 20 µM; reconstituted apoptosome caspase-3 activity; Apoptotic protease-activating factor 1 (Homo sapiens), O14727; active means inhibition of at least 40% at 20 µM;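 further: plate controls were DMSO wells for no effect and DEVD-CHO caspase inhibitor wells for full effect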
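Material: reconstituted apoptosome with Apaf-1, cytochrome c, caspase-9, procaspase-3, dATP; medium: pH 7.5 Hepes buffer with CHAPS, BSA, DTT; also added: cytochrome c and DEVD-Rh110 substrate; timing: 30 min plus 50 min, RT; signal: Rh110 fluorescence intensity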
The depositor's hits bear a star; ? = inconclusive; . = no result shown. Most compounds without a hit are left out; they make up all but 2.2% or so of the library.

SMILES	PAD4 inh	UBC13 inh	Rin1 Abl inh	UBC9 SUMO inh	GSTO1 inh	Apaf-1 inh
CCc1nc2ccc(C(=O)NCc3ccc(OC)cc3)cn2c1N(CC)CCN(C)C	.	.	-5.0	.	.	.
Nc1ccc2c(c1)nnn2-c1ccccc1	0.2	16.3	-6.4	33.9	-8.3	-19.5
Cc1cc(/C=C2\C(=O)NN(c3ccccc3)C2=O)c(C)n1-c1ccccc1O	-1.4	0.7	0.1	60.4*	-4.0	-7.3
CCc1cc(C(=O)Nc2nc(-c3ccccn3)cs2)sc1C	-3.5	-29.6	-9.1	.	.	12.4
COc1ccc(NC(=O)c2cc(-c3ccc(OC)c(OC)c3)on2)cc1OC	2.1	13.6	3.7	15.0	3.0	-22.3
CN(CCC#N)C(=O)COC(=O)c1c2c(nc3ccccc13)/C(=C/c1ccco1)CC2	2.4	.	5.8	52.7*	34.7	.
C#CCOCCOCCOCCNc1nc(N2CCOCC2)nc(N2CCN(C(=O)[C@H]([C@@H](C)CC)n3cc(CCCN=C(N)N)nn3)CC2)n1	-3.9	14.8	0.9	28.9	-3.1	2.9
Cc1ccc(C)c(NC(=O)CSc2nnc(-c3ccccc3C)o2)c1	-0.1	9.4	-1.3	-2.0	-4.8	5.8
O=C(Nc1ccccc1)Oc1ccc[nH]c1=O	-9.9	-0.8	-0.9	93.5	13.2	60.6*
O=S(=O)(Nc1ccc(O)c2ccccc12)c1ccc(Br)cc1	18.7*	-22.7	.	86.0*	61.3*	57.3*
COc1ccc(S(=O)(=O)N2CCCCCC2)cc1C(=O)N(C)CCOc1ccccc1	2.7	17.7	-1.8	.	5.0	54.8*
O=C(Nc1ccccc1-c1nc2ccccc2s1)c1cccnc1Cl	2.2	8.2	-0.7	58.2*	-6.5	5.6
CCOc1ccc(S(=O)(=O)Nc2ccc(C(=O)N3CC(C)OC(C)C3)cc2)cc1 (centres undefined)	-2.1	-0.4	-0.4	.	6.0	3.5
O=C(CN1C(=O)/C(=C2\SC(=S)N(CCS(=O)(=O)O)C2=O)c2ccccc21)Nc1cccc(Br)c1	-1.8	.	2.9	56.5*	-3.5	.
Cc1ccc(S(=O)(=O)C(C#N)c2nc3ccccc3nc2N2CCC(C)CC2)cc1 (centres undefined)	.	.	-2.6	81.2*	.	.
O=C(CN1C(=O)NC2(CCCCC2)C1=O)NCCCSc1ccccc1	-4.7	-2.1	4.7	.	.	-3.8
CCCC(=O)Nc1ccc(C(=O)NNC(=S)NC(=O)c2cccs2)cc1	-3.0	26.4	1.1	3.7	-3.5	-9.6
O=C(NC(=S)Nc1cccc(O)c1)C12CC3CC(CC(C3)C1)C2	.	.	1.6	.	.	.
Cc1ccc(C(=O)NC(=S)NNC(=O)CC#N)cc1	3.6	-7.2	-0.2	5.8	35.3*	-0.7
Cc1cc2nc3c(=O)n(CCc4ccccc4)c(=O)[nH]c3nc2cc1N	0.6	-196.2	-14.3	45.8	36.7*	9.9
O=C(NCCN1C(=O)S/C(=C\c2ccc(OC(F)F)cc2)C1=O)C1=COCCO1	4.1	-13.6	-3.1	.	8.7	4.4
Cc1[nH][nH]c(=O)c1C(c1c(C)[nH][nH]c1=O)c1cn(Cc2ccccc2Cl)c2ccccc12	.	.	6.3	70.0*	.	.
Cc1ccc2c(CC(=O)Nc3ccc4nc(N5CCOCC5)sc4c3)coc2c1	.	.	0.1	.	.	.
Cc1cc(C(=O)N/N=C/c2ccc(-c3ccc(C)c(Cl)c3)o2)n[nH]1	-5.7	-19.6	-4.4	57.7*	-3.4	-2.4
O=c1[nH][nH]c(-c2ccccc2O)c1C(C[N+](=O)[O-])c1cccc(Cl)c1 (centres undefined)	-11.7	4.3	-3.0	6.6	36.1*	6.6
SMILES	PAD4 inh	UBC13 inh	Rin1 Abl inh	UBC9 SUMO inh	GSTO1 inh	Apaf-1 inh
Cc1ccc(NC(=O)CSc2nnc(-c3ccco3)c(-c3ccco3)n2)cc1	-3.8	-1.7	2.8	58.6	37.3*	36.9
Cc1ncc(NS(=O)(=O)c2ccc(N)cc2)nc1C	.	.	-0.4	.	.	.
CCCCC1=CC2=C(c3ccco3)C(=O)C(C)(OC(=O)c3ccc(OC)cc3)C(=O)C2=CN1CCOC (centres undefined)	0.8	6.5	-6.3	-5.3	11.1	9.1
COc1cc2ccccc2cc1C(=O)Nc1sc2c(c1C(N)=O)CCN(C(C)C)C2	1.3	30.7	-2.9	8.6	-0.3	51.2*
COc1ccc2nc(NC(=O)c3cccs3)sc2c1	-0.9	9.9	0.7	30.6	-6.5	1.2
Cc1ccccc1S(=O)(=O)N1C[C@H]2CON(C)[C@H]2C[C@H]1c1cccc(-c2ccc(C#N)cc2)c1	.	.	-2.3	.	.	.
O=C(/C=C/c1ccccc1)c1cc(Br)ccc(=O)c1O	-0.7	-21.5	0.9	7.6	19.6	11.0
O=[N+]([O-])c1cc(Cl)c(O)c2ncccc12	.	-57.2	1.3	59.1*	.	38.3
CC1=CC(=O)C(C(C)=Nc2ccccc2[N+](=O)[O-])C(=O)O1 (centres undefined)	.	.	-4.9	.	.	.
CC(=O)[C@@H]1[C@@H]2C(=O)N(Cc3ccccc3)C(=O)[C@@H]2C2c3ccccc3C=CN21 (some centres undefined)	-11.7	-4.0	0.8	22.9	29.5	67.4*
Cc1ccc(S(=O)(=O)/N=C2/NC(=O)/C(=C/c3ccc(Br)o3)S2)cc1	-4.8	-20.1	-3.3	12.6	-48.3	-4.7
CC(=O)Nc1ccc(S(=O)(=O)N2CCN(c3nc(NC4CCCC4)c4ccccc4n3)CC2)cc1	-5.7	29.0	11.4*	-15.4	-30.9	10.0
O=C(COc1ccc(-c2ccccc2)cc1)N1CCCC1	-5.8	4.6	0.1	-3.9	8.0	10.3
Nc1ccc2nc3c(=O)n(C4CCCCC4)c(=O)[nH]c3nc2c1	10.9	-219.5	-26.1	61.4*	2.4	-19.3
CC(=O)C1=C(c2ccccc2)NC(=O)NC1c1ccc(O)c(O)c1 (centres undefined)	-4.1	-0.6	7.5	17.5	36.9*	8.3
Oc1ccc(N=Cc2ccc(O)c(O)c2)cc1	1.1	-29.8	8.7	?	87.9*	75.0*
CCCCC(=O)NNC(=S)NC(=O)c1ccc(C)cc1	-0.5	-25.1	-0.4	-24.0	-5.7	15.9
COc1cc(/C=C/C(=O)OCC(=O)N2c3ccccc3CC2C)cc(OC)c1OC (centres undefined)	1.2	12.8	-0.2	.	.	18.0
Cc1nc2ccccc2c(=O)n1/N=C/c1ccccc1	-2.0	4.4	0.0	-7.8	5.6	-3.4
CCNC(=O)C1CCCN(C(=O)c2c(-c3ccccc3)noc2C)CC1 (centres undefined)	.	.	2.2	.	.	.
O=C(Cc1cc(=O)oc2cc(O)ccc12)NCC1CCC(C(=O)O)CC1 (centres undefined)	-8.4	23.6	1.2	55.4*	-1.0	-2.4

Screening data as filed in PubChem BioAssay.
